The term inhibition denotes the drop in the measured response relative to a control, in per cent. Read a high inhibition as a response far below the control. By IC50 is commonly meant the concentration that inhibits the measured activity by half. A high value points to weaker potency in that assay. As usually defined, the % inhibition is the share of the control response that was lost under treatment. A higher % inhibition goes with a response far below the control. Broadly, the Inhibition is the relative decrease from the control value, in per cent. Read a high Inhibition as strong suppression.

Data set [1] has as its target T1, Amine oxidase [flavin-containing] A (Rattus norvegicus, UniProt P21396).
T1 sequence (P21396 whole entry): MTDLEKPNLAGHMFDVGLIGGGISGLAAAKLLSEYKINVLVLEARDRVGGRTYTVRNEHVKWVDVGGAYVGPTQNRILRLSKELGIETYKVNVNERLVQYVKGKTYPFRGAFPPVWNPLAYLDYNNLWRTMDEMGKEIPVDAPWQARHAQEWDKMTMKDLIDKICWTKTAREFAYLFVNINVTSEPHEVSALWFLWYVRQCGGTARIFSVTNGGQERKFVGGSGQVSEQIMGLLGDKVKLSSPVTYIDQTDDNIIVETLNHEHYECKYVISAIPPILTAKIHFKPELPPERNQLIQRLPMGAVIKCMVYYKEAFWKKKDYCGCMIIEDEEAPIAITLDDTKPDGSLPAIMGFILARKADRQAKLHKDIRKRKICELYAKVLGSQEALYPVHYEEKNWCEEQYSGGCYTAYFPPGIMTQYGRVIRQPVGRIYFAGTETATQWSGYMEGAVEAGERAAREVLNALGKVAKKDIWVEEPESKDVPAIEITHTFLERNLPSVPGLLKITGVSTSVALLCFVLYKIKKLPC
The experiment in a line: Inhibitory activity against Monoamine oxidase A at 1 uM. A digest of the protocol:
(§1)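 Rat brain mitochondrial MAO extract preincubated with inhibitor 15 min at 37 °C in 50 mM potassium phosphate pH 7.4. [3H]serotonin added at 0.2 μM final, then 20 min incubation. Pargyline 2 mM blanks. Stopped with HCl, products extracted into ethyl acetate/toluene and counted radiometrically. Triplicates; IC50 from mean % inhibition vs log concentration.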

The target of data set [2] is T1, Amine oxidase [flavin-containing] A. Nature of the data set: Inhibitory concentration against rat brain mitochondrial monoamine oxidase A. A digest of the protocol:
as §1

For data set [3] the target is unchanged. The experiment in a line: Inhibition of the enzyme Monoamine oxidase A which was not completely reverserved after 24 hr of dialysis. An outline of the steps:
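Reversibility: MAO extract preincubated with or without inhibitor 15 min at 37 °C, in duplicate, then dialysed 24 h at 4 °C with shaking against 0.1 M potassium phosphate pH 7.4, 5% sucrose, 1 mM dithiothreitol, buffer changed ca. 3 and 19 h. Undialysed portions held at 4 °C; both assayed together for MAO activity.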

Data set [4] addresses T2, Amine oxidase [flavin-containing] B (Rattus norvegicus, UniProt P19643).
T2 sequence (P19643 whole entry): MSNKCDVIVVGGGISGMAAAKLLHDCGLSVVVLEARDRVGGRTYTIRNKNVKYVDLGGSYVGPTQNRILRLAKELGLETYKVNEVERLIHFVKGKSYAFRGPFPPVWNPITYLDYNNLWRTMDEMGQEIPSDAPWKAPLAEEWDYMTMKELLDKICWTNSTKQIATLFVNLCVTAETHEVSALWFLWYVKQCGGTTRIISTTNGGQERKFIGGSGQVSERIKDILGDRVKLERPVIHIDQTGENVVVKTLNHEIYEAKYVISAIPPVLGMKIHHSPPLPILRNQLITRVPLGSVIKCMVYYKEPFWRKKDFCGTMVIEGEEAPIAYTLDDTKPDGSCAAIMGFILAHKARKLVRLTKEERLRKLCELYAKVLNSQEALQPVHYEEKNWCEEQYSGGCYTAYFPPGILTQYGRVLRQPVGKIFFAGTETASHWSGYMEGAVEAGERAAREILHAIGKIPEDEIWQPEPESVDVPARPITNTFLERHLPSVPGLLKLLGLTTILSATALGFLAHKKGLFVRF
Nature of the data set: Inhibitory activity against rat brain mitochondrial Monoamine oxidase B; NS=not significant at 0.001 uM. An outline of the steps: (§2)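 Rat brain mitochondrial MAO extract preincubated with inhibitor 15 min at 37 °C in 50 mM potassium phosphate pH 7.4. [14C]phenethylamine added at 10 μM final, then 20 min incubation. Pargyline 2 mM blanks. Stopped with HCl, products extracted into ethyl acetate/toluene and counted radiometrically. Triplicates; IC50 from mean % inhibition vs log concentration.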

For data set [5], the target named is T2, Amine oxidase [flavin-containing] B. Nature of the data set: Inhibitory activity against rat brain mitochondrial Monoamine oxidase B at 3 uM. A digest of the protocol:
as §2

In data set [6] the target is T1, Amine oxidase [flavin-containing] A. Nature of the data set: Inhibitory concentration against rat brain mitochondrial Monoamine oxidase A at 3 uM. A digest of the protocol:
as §1

For data set [7], the target named is T2, Amine oxidase [flavin-containing] B. The experiment in a line: Inhibitory activity against rat brain mitochondrial Monoamine oxidase B at 0.5 uM. An outline of the steps: as §2
The target in data set [8] is T1, Amine oxidase [flavin-containing] A. The experiment in a line: Inhibition of the enzyme Monoamine oxidase A which was not completely reverserved after 24 hr of dialysis after 25 mg/kg po administration *. It is filed as organism-based. As to conditions: in vivo; call rule not given here. Also on record: dose 25 mg/kg, route oral.
For data set [9], the target named is T2, Amine oxidase [flavin-containing] B. The experiment in a line: Inhibitory activity against rat brain mitochondrial Monoamine oxidase B; NS=not significant ta 1 uM. An outline of the steps:
as §2

The target is the same in data set [10]. The experiment in a line: Inhibitory activity against rat brain mitochondrial Monoamine oxidase B 0.1(uM). A digest of the protocol:
as §2

Data set [11] deals with T1, Amine oxidase [flavin-containing] A. Nature of the data set: Inhibitory concentration against rat brain mitochondrial Monoamine oxidase A at <5 uM. A digest of the protocol:
as §1

The target of data set [12] is T2, Amine oxidase [flavin-containing] B. The experiment in a line: Inhibitory activity against rat brain mitochondrial Monoamine oxidase B. A digest of the protocol: as §2
Data set [13] has as its target T1, Amine oxidase [flavin-containing] A. The experiment in a line: Inhibitory activity against rat brain mitochondrial Monoamine oxidase A (Expt 2).
Data set [14] shares this target. Nature of the data set: Inhibitory concentration against rat brain mitochondrial Monoamine oxidase A (Expt 1). An outline of the steps:
as §1

For data set [15], the target named is T2, Amine oxidase [flavin-containing] B. The experiment in a line: Inhibitory activity against rat brain mitochondrial Monoamine oxidase B;NS=not significant at 0.1 uM. An outline of the steps:
as §2

For data set [16] the target is unchanged. The experiment in a line: Inhibitory activity against rat brain mitochondrial Monoamine oxidase B;NS=not significant at 1 uM. A digest of the protocol:
as §2

Data set [17] shares this target. The experiment in a line: Inhibitory activity against rat brain mitochondrial Monoamine oxidase B at 0.0 uM. A digest of the protocol:
as §2

Data set [18] addresses T1, Amine oxidase [flavin-containing] A. The experiment in a line: Inhibitory concentration against rat brain mitochondrial Monoamine oxidase A at 0.5 uM. A digest of the protocol:
as §1

Data set [19] addresses T2, Amine oxidase [flavin-containing] B. The experiment in a line: Inhibitory activity against rat brain mitochondrial Monoamine oxidase B at 0.1 uM. A digest of the protocol:
as §2

Each structure is given as a SMILES string.

The compound `c1ccc2c(c1)cc(C1=NCCN1)c1ccccc12` had an inhibition at 1 µM in data set [1] of 30%.
As for `Cc1ccc2c(c1)C(=O)c1ccc(-c3nnc(C)o3)cc1S2(=O)=O`, the IC50 in [2] is 0.002 µM; in data set [4], “Not Active”. The Reversible in data set [3] is on record as 10%.
Regarding `c1ccc2c(c1)[nH]c1cc(C3=NCCN3)ccc12`, the inhibition at 3 µM in [5] amounted to 38%; in data set [6], 33%.
Compound `COc1nc(-c2ccc3c(c2)S(=O)(=O)c2ccccc2C3=O)no1` displayed an IC50 in [2] of 0.08 µM. In data set [7], this compound gave an inhibition at 0.5 µM of 23%.
Take `Cc1nnc(-c2ccc3c(c2)S(=O)(=O)c2ccccc2C3=O)o1`: the IC50 in [2] was 0.002 µM; in data set [9], “Not Active”. For the same compound, the Reversible in [8] is listed as 33%.
`O=S1(=O)c2cc(C3=NCCN3)ccc2Oc2ccc(C3=NCCN3)cc21` came in with a % inhibition in [10] of 5%.
Take `O=C1c2ccccc2S(=O)(=O)c2cc(-c3ncc[nH]3)ccc21`: the values for the Inhibition in data set [11] and in [12] were 44% and 10%, respectively.
Take `CCCOc1ccc2c(c1)C(=O)c1ccc(C3=NCCN3)cc1S2(=O)=O`: the IC50 was 0.009 µM in [13], 0.04 µM in data set [14] and “Not Active” in data set [15]. Moreover, the Reversible in data set [3] came to 2%.
Regarding `O=C1c2cc(NCCO)ccc2S(=O)(=O)c2cc(C3=NCCN3)ccc21`, the IC50 in [2] is 0.04 µM; in data set [16], “Not Active”.
In the case of `CCCNc1ccc2c(c1)C(=O)c1ccc(C3=NCCN3)cc1S2(=O)=O`, the IC50 in data set [2] turned out to be 0.02 µM. The Reversible in [3] is 0%. This compound also registered an Inhibition in [17] of 4%.
In [18], `O=C1c2ccccc2S(=O)(=O)c2cc(-c3nnc(C(F)(F)F)o3)ccc21` gave an inhibition at 0.5 µM of 7%. In addition, the inhibition at 0.1 µM in [19] came out at 7%.

For the origin of these results see ChEMBL document CHEMBL1129565, “Selective inhibitors of monoamine oxidase. 3. Structure-activity relationship of tricyclics bearing imidazoline, oxadiazole, or tetrazole groups” (J Med Chem, 1996).
